Tests used:
[1] = Selectivity ratio for Escherichia coli TrmD over human SET7/9
[2] = Inhibition of Haemophilus influenzae TrmD using S-[methyl-3H] adenosyl-L-methionine as substrate assessed as leucine-tRNA methylation after 1 hr by scintillation proximity assay
How it was run: (§1)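 Radiometric SPA: TrmD in 50 mM HEPES pH 7.5 with 5 mM MgCl2 (E. coli and K. pneumoniae 10 nM, S. aureus 10 nM, P. aeruginosa 5 nM, H. influenzae 4 nM in enzyme reagent), mixed 1:1 with a reagent of 0.05 μM [3H]SAM, 2 μM unlabelled SAM and 2 μM synthetic E. coli leucine-tRNA. Compounds are 2-fold serial DMSO dilutions. Incubation is 1 h at room temperature.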

Haemophilus influenzae = experiment: Antibacterial activity against recombinant Haemophilus influenzae harboring acrB::cap mutant assessed as growth inhibition by broth microdilution method; type: functional
[3] = Inhibition of Escherichia coli TrmD using S-[methyl-3H] adenosyl-L-methionine as substrate assessed as leucine-tRNA methylation after 1 hr by scintillation proximity assay; how it was run: as §1
[4] = target: T1, Histone-lysine N-methyltransferase SETD7 (Homo sapiens) (UniProt Q8WTS6); experiment: Inhibition of human SET7/9 at 20 uM relative to control
T1 sequence (whole entry): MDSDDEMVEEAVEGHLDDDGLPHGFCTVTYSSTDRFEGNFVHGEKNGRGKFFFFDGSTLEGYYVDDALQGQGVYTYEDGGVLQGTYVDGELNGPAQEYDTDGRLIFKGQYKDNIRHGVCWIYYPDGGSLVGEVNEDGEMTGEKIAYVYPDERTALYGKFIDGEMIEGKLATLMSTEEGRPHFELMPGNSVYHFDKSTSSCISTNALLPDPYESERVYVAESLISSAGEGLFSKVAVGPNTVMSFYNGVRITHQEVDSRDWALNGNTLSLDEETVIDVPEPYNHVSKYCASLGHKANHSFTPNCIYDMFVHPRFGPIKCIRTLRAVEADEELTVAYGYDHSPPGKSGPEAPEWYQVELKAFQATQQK

[5] = target: Protein arginine N-methyltransferase 1 (Homo sapiens) (UniProt Q99873); experiment: Inhibition of human PRMT1 at 20 uM relative to control
[6] = Inhibition of Staphylococcus aureus TrmD using S-[methyl-3H] adenosyl-L-methionine as substrate assessed as leucine-tRNA methylation after 1 hr by scintillation proximity assay; how it was run: as §1
[7] = Selectivity ratio for Escherichia coli TrmD over human PRMT1

Sequence of Protein arginine N-methyltransferase 1 (Homo sapiens) (Q99873 whole entry, looked up): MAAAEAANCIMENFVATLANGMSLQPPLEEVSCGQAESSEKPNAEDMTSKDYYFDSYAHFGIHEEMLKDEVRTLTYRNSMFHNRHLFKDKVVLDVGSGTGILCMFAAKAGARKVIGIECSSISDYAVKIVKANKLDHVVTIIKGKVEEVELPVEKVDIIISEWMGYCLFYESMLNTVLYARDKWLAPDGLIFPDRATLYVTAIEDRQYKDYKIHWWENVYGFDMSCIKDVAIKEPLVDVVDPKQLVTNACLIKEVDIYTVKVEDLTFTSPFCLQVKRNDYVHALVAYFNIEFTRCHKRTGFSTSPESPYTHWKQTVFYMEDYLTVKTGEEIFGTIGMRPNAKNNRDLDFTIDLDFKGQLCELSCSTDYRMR

## O=C(NCc1ccc(CN2CCC(O)C2)cc1)c1csc2nc[nH]c(=O)c12 (stereo not drawn)
[1]
  Selectivity ratio: 50
[2]
  IC50: 0.37 µM
Haemophilus influenzae
  MIC: 3.1 µM
[3]
  IC50: 0.42 µM
[4]
  inhibition: < 10%
[5]
  inhibition: < 10%
[6]
  IC50: 4.4 µM
[7]
  Selectivity ratio: 50
